ChEMBL document CHEMBL1123954, “Synthesis and antitumor activity of analogues of ifosfamide modified in the N-(2-chloroethyl) group” (J Med Chem, 1988)

Tests used:
[1] = test system: Mus musculus; assay: Percentage increase in life span of L1210 leukemia implanted mice at a dose of 150 mg/kg; assay type: functional
In short: (§1)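 Female CD2F1 mice, 10–12 weeks old, inoculated ip on day 0 with 10⁵ L1210 leukemia cells. Test agent dissolved in sterile saline immediately before use and given as a single ip dose on day 1 at 0.01 mL/g body weight. Groups of 6–8 treated and 18–24 control mice, following NCI screening protocol. Read-out is % increase in life span, with survivors noted at day 60.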

[2] = Lethal dose to kill 50% of the mice after single ip injection to healthy female CD2F1 mice; assay type: toxicity, organism-based; settings: CD2F1, mouse, in vivo
In short: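 Healthy female CD2F1 mice received a single ip injection at 5–6 dose levels spanning 0–100% mortality, with 10 or 15 animals per group. Deaths were followed for 21 days. LD50 and 95% confidence limits were calculated by probit analysis.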

[3] = species: Mus musculus; assay: Effective dose that causes 50% increase in life span of mice; assay type: functional
In short: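 In L1210-bearing mice, ip dosing was run on day 1 across 4–6 dose levels giving 15–100% ILS, with six mice per dose. ED50 (dose giving 50% ILS) was obtained per experiment by linear regression of dose against %ILS. Values are reported as mean ± SD over the number of experiments.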

[4] = test system: Mus musculus; assay: Percentage increase in life span of L1210 leukemia implanted mice at a dose of 400 mg/kg; assay type: functional; in short: as §1
[5] = test system: Mus musculus; assay: Percentage increase in life span of L1210 leukemia implanted mice at a dose of 300 mg/kg; assay type: functional; in short: as §1
[6] = test system: Mus musculus; assay: Percentage increase in life span of L1210 leukemia implanted mice at a dose of 60 mg/kg; assay type: functional; in short: as §1
[7] = test system: Mus musculus; assay: Percentage increase in life span of L1210 leukemia implanted mice at a dose of 200 mg/kg; assay type: functional; in short: as §1
[8] = test system: Mus musculus; assay: Percentage increase in life span of L1210 leukemia implanted mice at a dose of 100 mg/kg; assay type: functional; in short: as §1
[9] = test system: Mus musculus; assay: Percentage increase in life span of L1210 leukemia implanted mice at a dose of 500 mg/kg; assay type: functional; in short: as §1
[10] = test system: Mus musculus; assay: Percentage increase in life span of L1210 leukemia implanted mice at a dose of 120 mg/kg; assay type: functional; in short: as §1
[11] = test system: Mus musculus; assay: Percentage increase in life span of L1210 leukemia implanted mice at a dose of 30-180 mg/kg; value range is 0-12; assay type: functional; in short: as §1
[12] = test system: Mus musculus; assay: Percentage increase in life span of L1210 leukemia implanted mice at a dose of 15-60 mg/kg; assay type: functional; in short: as §1
[13] = test system: Mus musculus; assay: Percentage increase in life span of L1210 leukemia implanted mice at a dose of 30-180 mg/kg; assay type: functional; in short: as §1
[14] = test system: Mus musculus; assay: Percentage increase in life span of L1210 leukemia implanted mice at a dose of […] 50 mg/kg; assay type: functional; in short: as §1
[15] = test system: Mus musculus; assay: Percentage increase in life span of L1210 leukemia implanted mice at a dose of 80 mg/kg; assay type: functional; in short: as §1
[16] = test system: Mus musculus; assay: Percentage increase in life span of L1210 leukemia implanted mice at a dose of 180 mg/kg; assay type: functional; in short: as §1
[17] = test system: Mus musculus; assay: Percentage increase in life span of L1210 leukemia implanted mice at a dose of 600 mg/kg; assay type: functional; in short: as §1

Structure (SMILES) | ILS at 150 mg/kg [1] | LD50 [2] | ED50 [3] | ILS at 400 mg/kg [4] | ILS at 300 mg/kg [5] | ILS at 200 mg/kg [7] | ILS at 100 mg/kg [8] | ILS at 120 mg/kg [10] | other results
O=[P@@]1(NCCBr)OCCCN1CCCl | > 550% | 368 mg/kg | 27.7 mg/kg | 62% | > 350% | > 550% | > 550% |  | ILS at 60 mg/kg [6]: 140%
O=[P@]1(NCCBr)OCCCN1CCCl | > 500% | 541 mg/kg | 66.2 mg/kg | > 550% | > 550% | > 550% |  | 114% | ILS at 500 mg/kg [9]: 206%
O=P(OCCNP1(=O)OCCCN1CCCl)(OCc1ccccc1)OCc1ccccc1 (stereo not given) |  |  |  |  |  |  |  |  | ILS [11]: 0%
CCOP(=O)(OCC)OCCNP1(=O)OCCCN1CCCl (stereo not given) |  |  |  |  |  |  |  |  | ILS [11]: 0%
O=P1(NCCF)OCCCN1CCCl (stereo not given) |  |  |  |  |  | -40% | -40% |  | ILS [12]: 10%
Cc1ccc(S(=O)(=O)OCCNP2(=O)OCCCN2CCCl)cc1 (stereo not given) |  |  |  |  |  |  |  |  | ILS [13]: 13%
O=P1(NCCBr)OCCCN1CCCl (stereo not given) | > 550% | 470 mg/kg | 36.2 mg/kg | 500% | > 550% | > 550% | > 430% |  | ILS at 60 mg/kg [6]: 88%; ILS at 50 mg/kg [14]: 74%; ILS at 80 mg/kg [15]: 110%
CC(=O)OCCNP1(=O)OCCCN1CCCl (stereo not given) |  |  |  |  |  |  |  |  | ILS [13]: 13%
O=P1(N(CCCl)CCCl)NCCCO1 (stereo not given) [CYCLOPHOSPHAMIDE ANHYDROUS] | 89% | 445 mg/kg | 90.6 mg/kg | > 425% | > 550% | > 550% |  | 86% | 
O=P1(NCCCl)OCCCN1CCCl (stereo not given) [IFOSFAMIDE] | 123% | 679 mg/kg | 88.6 mg/kg | > 500% | > 400% | > 350% |  | 74% | ILS at 500 mg/kg [9]: > 500%; ILS at 180 mg/kg [16]: > 250%; ILS at 600 mg/kg [17]: > 480%
